Experimental data: ChEMBL document CHEMBL4145631, “Riluzole-Triazole Hybrids as Novel Chemical Probes for Neuroprotection in Amyotrophic Lateral Sclerosis” (ACS Med Chem Lett, 2018)
Active and inactive are the calls of the source.

Experiments:
Rattus norvegicus = test: Protection against glutamate-induced seizures in ip dosed Sprague-Dawley rat pretreated for 30 mins followed by glutamate challenge and measured for 30 mins; assay type: functional
Cortical neurone [1] = test: Neuroprotective activity against kainate-induced cell death in mouse primary cortical neurons by MTT assay; assay type: functional, cell-based
Cortical neurone [2] = test: Neuroprotective activity against kainate-induced cell damage in mouse primary cortical neurons assessed as reversal of kainate-induced reduction in calcium flux by fura-2-AM dye based fluorescence assay; assay type: functional
Procedure, shortened: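 Mouse primary cortical neurons loaded with fura-2AM for 45 min, washed, then depolarized with 10 mM KCl to drive Ca2+ entry through voltage-gated calcium channels. Flux read on a plate-based system.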

Mus musculus [3] = organism: Mus musculus; test: Neuroprotective activity against kainate-induced cell death in mouse primary motor neurons by cell counting method; assay type: functional
Mus musculus [4] = organism: Mus musculus; test: Neuroprotective activity against kainate-induced cell death in mouse primary motor neurons by caspase activation method; assay type: functional
Mus musculus [5] = organism: Mus musculus; test: Neuroprotective activity against kainate-induced cell death in mouse primary motor neurons by MTT assay; assay type: functional
Cortical neurone [6] = test: Neuroprotective activity against kainate-induced cell death in mouse primary cortical neurons by caspase activation method; assay type: functional, cell-based
Cortical neurone [7] = test: Neuroprotective activity against kainate-induced cell damage in mouse primary cortical neurons assessed as reduction in kainate-induced neurofilament loss by measuring increase in MAPK level at 1 uM pretreated followed by kainate challenge measured after 18 hrs by fluorescence assay; assay type: functional, cell-based; details: in the assay text read “MAP2” for “MAPK”
Procedure, shortened: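 Mouse primary cortical neurons cultured as previously described; dendritic processes stained with anti-MAP2 antibody. Cell-profile perimeter measured by image analysis, each condition normalized to kainate-only.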

Cortical neurone [8] = test: Neuroprotective activity against kainate-induced cell death in mouse primary cortical neurons by cell counting method; assay type: functional, cell-based
Cortical neurone [9] = test: Toxicity in mouse primary cortical neurons assessed as MAP2 loss by fluorescence assay; assay type: cell-based
Procedure, shortened: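 MAP2 immunostaining of dendritic processes in mouse primary cortical neurons, with cell-profile perimeter measured by image analysis.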

Mus musculus [10] = organism: Mus musculus; test: Neuroprotective activity against kainate-induced cell damage in mouse primary motor neurons assessed as reversal of kainate-induced neuronal length preceding cell death at […] by fluorescence assay; assay type: functional
Procedure, shortened: (§1)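 Mouse primary motor neurons, fixed after treatment and stained with SMI-32 for neurofilaments, then fluorescently imaged. Sholl analysis counted process intersections at each 100 μm radius from the cell centre. Ten cells per condition, three independent experiments, data pooled.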

Mus musculus [11] = organism: Mus musculus; test: Neuroprotective activity against kainate-induced cell damage in mouse primary motor neurons assessed as reversal of kainate-induced neuronal length preceding cell death by fluorescence assay; assay type: functional; procedure, shortened: as §1
Mus musculus [12] = organism: Mus musculus; test: Neuroprotective activity against kainate-induced cell damage in mouse primary motor neurons assessed as reversal of kainate-induced neuronal length preceding cell death at 500 nM by fluorescence assay; assay type: functional; procedure, shortened: as §1

| Compound | ED50 (Rattus norvegicus) | Activity (Cortical neurone [1]) | Activity (Cortical neurone [2]) | Activity (Mus musculus [3]) | Activity (Mus musculus [4]) | Activity (Mus musculus [5]) | Activity (Cortical neurone [6]) | Activity (Cortical neurone [7]) | Activity (Cortical neurone [8]) | Activity (Cortical neurone [9]) | Activity (Mus musculus [10]) | Activity (Mus musculus [11]) | Activity (Mus musculus [12]) |
| --- | --- | --- | --- | --- | --- | --- | --- | --- | --- | --- | --- | --- | --- |
| N=c1sc2cc(OC(F)(F)F)ccc2n1CCN1CCN(c2ccccc2)CC1 | 3.5 mg/kg | – | – | – | – | – | – | – | – | – | – | – | – |
| N=c1sc2cc(OC(F)(F)F)ccc2n1CCN1CCC(c2ccccc2)CC1 | 3 mg/kg | – | – | – | – | – | – | – | – | – | – | – | – |
| CC(C)(C)c1ccc(-c2cn(CCn3c(=N)sc4cc(OC(F)(F)F)ccc43)nn2)cc1 | – | inactive | Active | inactive | inactive | inactive | inactive | inactive | inactive | – | – | – | – |
| N=c1sc2cc(OC(F)(F)F)ccc2n1CCn1cc(-c2ccccc2F)nn1 | – | inactive | Active | inactive | inactive | inactive | inactive | inactive | inactive | – | – | – | – |
| N=c1sc2cc(OC(F)(F)F)ccc2n1CCn1cc(-c2cc(F)cc(F)c2)nn1 | – | inactive | Active | inactive | inactive | inactive | inactive | inactive | inactive | – | – | – | – |
| COC(=O)c1ccc(-c2cn(CCn3c(=N)sc4cc(OC(F)(F)F)ccc43)nn2)cc1 | – | inactive | Active | inactive | inactive | inactive | inactive | inactive | inactive | Toxic | – | – | – |
| N=c1sc2cc(OC(F)(F)F)ccc2n1CCn1cc(-c2cccc(C(F)(F)F)c2)nn1 | – | inactive | Active | inactive | inactive | inactive | inactive | inactive | inactive | – | – | – | – |
| N=c1sc2cc(OC(F)(F)F)ccc2n1CCn1cc(-c2ccc(F)c(F)c2)nn1 | – | inactive | Active | inactive | inactive | inactive | inactive | inactive | inactive | – | – | – | – |
| Nc1nc2ccc(OC(F)(F)F)cc2s1 [RILUZOLE] | 3.2 mg/kg | inactive | – | inactive | inactive | inactive | inactive | inactive | inactive | – | Active | – | – |
| N=c1sc2cc(OC(F)(F)F)ccc2n1CCn1cc(-c2ccc(F)cc2F)nn1 | – | inactive | Active | inactive | inactive | inactive | inactive | inactive | inactive | – | – | – | – |
| CCCCCCc1ccc(-c2cn(CCn3c(=N)sc4cc(OC(F)(F)F)ccc43)nn2)cc1 | – | inactive | Active | inactive | inactive | inactive | inactive | inactive | inactive | – | – | – | – |
| CC(C)(C)c1cn(CCn2c(=N)sc3cc(OC(F)(F)F)ccc32)nn1 | – | inactive | Active | inactive | inactive | inactive | inactive | inactive | inactive | – | – | – | – |
| CCCc1ccc(-c2cn(CCn3c(=N)sc4cc(OC(F)(F)F)ccc43)nn2)cc1 | – | inactive | Active | inactive | inactive | inactive | inactive | inactive | inactive | – | – | – | – |
| CN(C)c1ccc(-c2cn(CCn3c(=N)sc4cc(OC(F)(F)F)ccc43)nn2)cc1 | – | inactive | Active | inactive | inactive | inactive | inactive | inactive | inactive | – | – | – | – |
| N=c1sc2cc(OC(F)(F)F)ccc2n1CCn1cc(-c2ccc(F)cc2)nn1 | – | inactive | Active | inactive | inactive | inactive | inactive | inactive | inactive | – | – | – | – |
| N=c1sc2cc(OC(F)(F)F)ccc2n1CCn1cc(-c2cccc3ccccc23)nn1 | – | inactive | Active | inactive | inactive | inactive | inactive | inactive | inactive | – | – | – | – |
| N=c1sc2cc(OC(F)(F)F)ccc2n1CCn1cc(-c2ccc(Br)cc2)nn1 | – | inactive | Active | inactive | inactive | inactive | inactive | Active | inactive | – | – | inactive | – |
| N=c1sc2cc(OC(F)(F)F)ccc2n1CCn1cc(-c2ccncc2)nn1 | – | inactive | Active | inactive | inactive | inactive | inactive | Active | inactive | – | – | – | Active |
| CC(C)CCc1cn(CCn2c(=N)sc3cc(OC(F)(F)F)ccc32)nn1 | – | inactive | Active | inactive | inactive | inactive | inactive | inactive | inactive | – | – | – | – |
| N=c1sc2cc(OC(F)(F)F)ccc2n1CCn1cc(-c2ccccc2N)nn1 | – | inactive | Active | inactive | inactive | inactive | inactive | Active | inactive | – | – | – | – |
| CCc1ccc(-c2cn(CCn3c(=N)sc4cc(OC(F)(F)F)ccc43)nn2)cc1 | – | inactive | Active | inactive | inactive | inactive | inactive | Active | inactive | – | – | inactive | – |
| N=c1sc2cc(OC(F)(F)F)ccc2n1CCn1cc(-c2ccccc2)nn1 | – | inactive | Active | inactive | inactive | inactive | inactive | inactive | inactive | – | – | inactive | – |
| COc1ccc(-c2cn(CCn3c(=N)sc4cc(OC(F)(F)F)ccc43)nn2)cc1 | – | inactive | Active | inactive | inactive | inactive | inactive | inactive | inactive | – | – | – | – |
| N=c1sc2cc(OC(F)(F)F)ccc2n1CCn1cc(-c2cccc(N)c2)nn1 | – | inactive | Active | inactive | inactive | inactive | inactive | inactive | inactive | – | – | – | – |
| CC(C)Cc1cn(CCn2c(=N)sc3cc(OC(F)(F)F)ccc32)nn1 | – | inactive | Active | inactive | inactive | inactive | inactive | inactive | inactive | – | – | – | – |
| N#Cc1ccc(-c2cn(CCn3c(=N)sc4cc(OC(F)(F)F)ccc43)nn2)cc1 | – | inactive | Active | inactive | inactive | inactive | inactive | inactive | inactive | – | – | – | – |
| CCOC(=O)c1cn(CCn2c(=N)sc3cc(OC(F)(F)F)ccc32)nn1 | – | inactive | Active | inactive | inactive | inactive | inactive | inactive | inactive | – | – | – | – |
